This note sets out measurements from ChEMBL document CHEMBL3352270, “Antimalarial activity of abietane ferruginol analogues possessing a phthalimide group” (Bioorg Med Chem Lett, 2014).

Converted amounts (≈) assume the structure as drawn. Some results are limits rather than exact numbers.

Usually EC50 stands for the concentration needed to bring the measured effect to its halfway point. The low end stands for an effect from little substance, the high end for a need for much substance. Broadly, the IC50 is the midpoint of a concentration-inhibition curve.

For data set [1], the system named is BJ. Put plainly: Cytotoxicity against human BJ cells. The data set is classed as ADME, cell-based.
Data set [2] deals with Plasmodium falciparum. Put plainly: microbe, parasite or virus in culture. Type of data set: functional, organism-based. The settings on record: 3D7, 72 h.
Data set [3] relates to HEK293. Kind of data set: Cytotoxicity against HEK293 cells. Type of data set: functional, cell-based. Conditions: Homo sapiens.
Data set [4] has as its system Raji. Kind of data set: Cytotoxicity against human Raji cells. Type of data set: functional, cell-based.
Data set [5] deals with Plasmodium falciparum. Kind of data set: microbe, parasite or virus in culture. The data set is classed as functional, organism-based. The settings on record: K1, 72 h.
Data set [6] deals with HepG2. Put plainly: Cytotoxicity against human HepG2 cells. Type of data set: functional, cell-based.
Data set [7] has as its system Plasmodium falciparum. Kind of data set: Antimalarial activity against chloroquine-sensitive Plasmodium falciparum D6. The data set is classed as functional, organism-based.
Data set [8] can be described thus: Selectivity index, ratio of cytotoxicity against CHO cells to IC50 for Plasmodium falciparum K1. Type of data set: toxicity, cell-based. Conditions: hamster, read-out: Selectivity Index.
Data set [9] relates to Plasmodium falciparum. Put plainly: Antimalarial activity against Plasmodium falciparum K1. The data set is classed as functional, organism-based. In outline:
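Chloroquine-resistant K1 strain of P. falciparum; […].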

Data set [10] has as its system Plasmodium falciparum. Put plainly: Antimalarial activity against chloroquine-resistant Plasmodium falciparum W2. Type of data set: functional, organism-based.
The test system of data set [11] is Plasmodium falciparum. Kind of data set: Antimalarial activity against Plasmodium falciparum D10. Type of data set: functional.
The subject of data set [12] is Plasmodium falciparum. Kind of data set: Antimalarial activity against chloroquine-resistant Plasmodium falciparum K1. Type of data set: functional, organism-based.
Data set [13] is described as follows: Selectivity index, ratio of cytotoxicity against CHO cells to IC50 for Plasmodium falciparum D10. The data set is classed as toxicity, cell-based. The settings on record: hamster, read-out: Selectivity Index.
A short description of data set [14]: Selectivity index, ratio of cytotoxicity against rat L6 cells to IC50 for Plasmodium falciparum K1. Type of data set: toxicity, cell-based. The settings on record: read-out: Selectivity Index.
Data set [15] is described as follows: Selectivity index, ratio of cytotoxicity against human HepG2 cells to IC50 for Plasmodium falciparum K1. The data set is classed as toxicity, cell-based. The settings on record: read-out: Selectivity Index.
Data set [16] is described as follows: Selectivity index, ratio of cytotoxicity against human HepG2 cells to IC50 for Plasmodium falciparum D10. The data set is classed as toxicity, cell-based. Conditions: read-out: Selectivity Index.
Data set [17] in a line: Selectivity index, ratio of cytotoxic EC50 against human cells to EC50 for Plasmodium falciparum 3D7. The settings on record: human cells (cell line not named).
Data set [18] can be described thus: Selectivity index, ratio of cytotoxic EC50 against human cells to EC50 for Plasmodium falciparum K1. The settings on record: human cells (cell line not named).
Data set [19] concerns Plasmodium falciparum. Kind of data set: Antimalarial activity against Plasmodium falciparum D6. Type of data set: functional, organism-based.

Turning to `CC(=O)Oc1cc2c(cc1C(C)C)C(=O)C[C@H]1[C@](C)(CN3C(=O)c4c(Cl)c(Cl)c(Cl)c(Cl)c4C3=O)CCC[C@]21C`, the EC50 in data set [1] was over 25 µM; in [2] it was 15 µM; in data set [3] it was over 25 µM; in data set [4], over 25 µM; in data set [5] it was 15 µM; in data set [6] it was over 25 µM.

In the case of `CC(C)c1cc2c(cc1O)[C@@]1(C)CCCC(C)(C)[C@@H]1CC2` [FERRUGINOL], the IC50 was 4.2 mg/L (≈ 14.7 µM) in data set [7]; under 1 mg/L in data set [9]; 3.5 mg/L (≈ 12.2 µM) in data set [10]; under 1 mg/L in data set [11]; 0.9 µM in data set [12]; 1.95 mg/L (≈ 6.81 µM) in data set [19]. Also, the EC50 in [1] was 19.6 µM; in data set [2] it was 2.47 µM; in [3] it was over 25 µM; in data set [4] it was 11.5 µM; in data set [5], 1.33 µM; in [6] it was over 25 µM. For the same molecule, the selectivity ratio in data set [8] was over 65; in data set [13] it was over 65; in data set [14] it was 15.6; in data set [15], over 65; in data set [16], over 65; in [17] it was 4.6. Further, the selectivity ratio in data set [18] was 8.6.

On to `CC(=O)Oc1cc2c(cc1C(C)C)/C(=N/NS(=O)(=O)c1ccc(C)cc1)C[C@H]1[C@](C)(CN3C(=O)c4c(Cl)c(Cl)c(Cl)c(Cl)c4C3=O)CCC[C@]21C`, for which the EC50 in data set [1] was over 25 µM; in data set [2], 15 µM; in [3] it was over 25 µM; in data set [4] it was over 25 µM; in data set [5] it was 15 µM; in data set [6], over 25 µM.

Turning to `CC(C)c1cc2c(cc1O)[C@@]1(C)CCC[C@@](C)(C=O)[C@@H]1CC2` [18-OXOFERRUGINOL], the EC50 was over 25 µM in [1]; 15 µM in data set [2]; over 25 µM in [3]; over 25 µM in [4]; 15 µM in data set [5]; over 25 µM in [6].

`CC(C)c1cc2c(cc1O)[C@@]1(C)CCC[C@@](C)(CN3C(=O)c4ccccc4C3=O)[C@@H]1CC2`: the EC50 in [1] was over 25 µM; in data set [2] it was 15 µM; in data set [3], over 25 µM; in data set [4], over 25 µM; in data set [5], 4 µM; in [6], over 25 µM. Further, the selectivity ratio in [18] is over 6.3.

With `CCN(CC)CCCC(C)Nc1ccnc2cc(Cl)ccc12` (stereo not given) [CHLOROQUINE], the EC50 is over 25 µM in data set [1]; 0.023 µM in data set [2]; over 25 µM in data set [3]; over 25 µM in data set [4]; 0.69 µM in data set [5]; over 25 µM in [6].

As for `CC(C)=CCC[C@]1(C)C=Cc2c(O)c3c(c(CC=C(C)C)c2O1)O[C@]12C(=C[C@@H]4C[C@H]1C(C)(C)O[C@@]2(C/C=C(/C)C(=O)O)C4=O)C3=O` [GAMBOGIC ACID], the half-maximal effective concentration (EC50) in data set [1] is 0.21 µM; in data set [3], 0.21 µM; in data set [4] it was 0.24 µM; in [6], under 2 µM.

For the molecule `CC(C)c1cc2c(cc1O)[C@@]1(C)CCC[C@@](C)(CN3C(=O)c4c(Cl)c(Cl)c(Cl)c(Cl)c4C3=O)[C@@H]1CC2`, the EC50 is over 25 µM in data set [1]; 15 µM in [2]; over 25 µM in data set [3]; over 25 µM in data set [4]; 15 µM in [5]; over 25 µM in data set [6].

Consider `CC(=O)Oc1cc2c(cc1C(C)C)CC[C@H]1[C@](C)(CN3C(=O)c4ccccc4C3=O)CCC[C@]21C`, for which the EC50 was over 25 µM in data set [1]; 2.09 µM in [2]; over 25 µM in [3]; over 25 µM in [4]; 15 µM in data set [5]; over 25 µM in data set [6]. Also, the selectivity ratio in [17] is over 12.

For the molecule `CC(=O)c1cc2c(cc1C(C)C)CC[C@H]1[C@](C)(CN3C(=O)c4ccccc4C3=O)CCC[C@]21C`, the EC50 is over 25 µM in data set [1]; 0.086 µM in [2]; over 25 µM in [3]; over 25 µM in data set [4]; 0.201 µM in [5]; over 25 µM in [6]. In addition, the selectivity ratio in data set [17] was over 290; in data set [18], over 124.

In the case of `CC(C)c1ccc2c(c1)CC[C@H]1[C@](C)(CN3C(=O)c4ccccc4C3=O)CCC[C@]21C`, the EC50 was over 25 µM in data set [1]; 1.36 µM in [2]; over 25 µM in data set [3]; over 25 µM in data set [4]; 15 µM in [5]; over 25 µM in [6]. The selectivity ratio in data set [17] is over 18.4.

For `CC(C)c1cc2c(cc1O)[C@@]1(C)CCC[C@@](C)(CN)[C@@H]1CC2`, the EC50 in data set [1] is 17.4 µM; in [2], 6.67 µM; in data set [3], over 25 µM; in data set [4] it was over 25 µM; in data set [5], 15 µM; in [6], over 25 µM. The selectivity ratio in [17] came out at 2.6.

Take `CC(=O)Oc1cc2c(cc1C(C)C)CC[C@H]1[C@](C)(CN3C(=O)c4c(Cl)c(Cl)c(Cl)c(Cl)c4C3=O)CCC[C@]21C`: the half-maximal effective concentration (EC50) in data set [1] was over 25 µM; in data set [2], 15 µM; in data set [3], over 25 µM; in [4] it was over 25 µM; in [5], 15 µM; in [6] it was over 25 µM.
